Consider 39 compounds from PubChem BioAssay.

Values without a mark were called inactive.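 How the source made its calls, unless noted: active means viability increase at or above a cutoff of the median across tested compounds plus 3 SD (cut at about 8.5% in these data, passing the limit was not always enough); inconclusive means some gains above the cutoff, reason not given; inactive means the rest.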

The first experiment in a line: S. cerevisiae growth inhibition in restrictive medium, OD615, pilot screen, restrictive growth control, yeast lifespan reduction project (AID 706;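 active means growth inhibition above a set limit, 3 SD over mean compound inhibition, in both replicates, cut at about 43% in these data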;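 further: modified DeaD lifespan yeast strain shifted to restrictive glucose medium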). Particulars: OD615, 48 h, at 10 µM, active compounds read high. The procedure, abridged:
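material = engineered S. cerevisiae DeaD strain | medium = glucose-based CSMM-D restrictive medium | times = 4 h pre-incubation, 48 h exposure at 30 °C | technique = OD615 absorbance reading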
On to `Cc1ccc(CNC(=O)C2CCCN(S(=O)(=O)c3cnc[nH]3)C2)cc1` (stereo not drawn), for which the growth inhibition is 6.6%.

`COc1cc2c(cc1OC)C(c1ccc(C)o1)CC(=O)N2` (stereo not drawn): the growth inhibition was 1.56%.

`COc1ccc(S(=O)(=O)Nc2ccc(F)c(Cl)c2)cc1OC`: the growth inhibition is 4.31%.

For the compound `O=C(OCCN(CCOC(=O)c1ccncc1)S(=O)(=O)c1cccs1)c1ccncc1`, the growth inhibition is 1.04%.

For `N#CCCN(Cc1cccnc1)C(=O)Nc1ccc(Cl)c(Cl)c1`, the growth inhibition was -14.9%.

On to `NC(=O)CN1C(=O)C(O)(CC(=O)c2ccccc2O)c2ccccc21` (stereo not drawn), for which the growth inhibition was -10.4%.

In the case of `CCCOc1ccc(C2C(C(=O)OC)=CN(CCOC)C=C2C(=O)OC)cc1`, the growth inhibition was 12.8%.

For `C(=N\c1c(-c2ccccc2)nc2n1CCS2)/c1ccccc1`, the growth inhibition was 40.4%.

Consider `COC(=O)c1cn(NC(=O)C2CCCO2)c(=O)c2ccccc12` (stereo not drawn), for which the growth inhibition was -23.6%.

Take `CCN1CCN(C(=O)C2CC(c3ccc(F)cc3)=NO2)CC1` (stereo not drawn): the growth inhibition was 3.61%.

As to `CCOC(=O)C1CCN(Cc2ccc(OC)c(C)c2OC)CC1`, the growth inhibition is 2.96%.

`Cn1c(NC(=O)c2ccccc2NC(=O)C(C)(C)C)nc2ccccc21`: the growth inhibition was 8.1%.

As to `Cc1cccc(CN2CCC(CNC(=O)C3CCCN(S(=O)(=O)c4cnc[nH]4)C3)CC2)c1` (stereo not drawn), the growth inhibition is -2.77%.

On to `CC1CC(NC(=O)c2cnc3n(c2=O)CCS3)CC(C)(C)C1` (stereo not drawn), for which the growth inhibition was -8.4%.

As for `CC1CCCN(S(=O)(=O)c2coc(C(N)=O)c2)C1` (stereo not drawn), the growth inhibition was -4.31%.

On to `O=C(NCc1ccc2c(c1)OCO2)C1CCCN(S(=O)(=O)c2cccc3cccnc23)C1` (stereo not drawn), for which the growth inhibition is -10.5%.

`CC(C)(O)C#Cc1ccc(C(=O)N2CCN(C(=O)c3ccco3)CC2)cc1`: the growth inhibition is -11.2%.

As for `COC(=O)C1=C(C)Nc2nnnn2C1c1ccc(Cl)cc1Cl` (stereo not drawn), the growth inhibition is -1.33%.

As to `CC(NC(=O)C1CC1)C(c1cccs1)N1CCN(c2ccccc2)CC1` (stereo not drawn), the growth inhibition was 6.87%.

For the compound `O=C(Nc1c(C(=O)NCc2ccco2)cnn1-c1ccccc1)c1ccc(F)cc1`, the growth inhibition is 13.1%.

On to `COc1ccc(-n2c(Cc3cccn3C)nnc2SCC(=O)Nc2cccc(Cl)c2)cc1`, for which the growth inhibition was 21.3%.

In the case of `CCOC(=O)N1CCN(C(=O)c2ccc3nc4ccsc4c(=O)n3c2)CC1`, the growth inhibition is 7.09%.

Turning to `CCC(C)C(=O)Nc1nc2c(s1)C(=O)CC(C)(C)C2` (stereo not drawn), the growth inhibition is -8.86%.

With `COc1cc2c(cc1OC)CN(C(=O)CSc1nc3[nH]ncc3c(=O)n1-c1ccccc1)CC2`, the growth inhibition is -24.6%.

On to `CC(NC(=O)c1cc2c(=O)n(C)c3ccccc3c2n1C)c1ccc2c(c1)OCCO2` (stereo not drawn), for which the growth inhibition was -1.51%.

Take `O=C(C1CCCN1S(=O)(=O)c1cccc2cccnc12)N1CCn2c1nc1ccccc12` (stereo not drawn): the growth inhibition is 4.54%.

With `CCn1c(SCC(=O)Nc2cc(C)ccc2C)nc2c(c1=O)SC(C)C2` (stereo not drawn), the growth inhibition was -6.79%.

Turning to `CCOC(=O)c1sc2nc(NC(=O)COc3ccccc3)sc2c1C`, the growth inhibition was -19.8%.

As to `Cc1ccc(-n2ncc3c(N4CCCC(C)C4)ncnc32)c(C)c1` (stereo not drawn), the growth inhibition was 10%.

In the case of `O=C(O)C1C2C=CC3(CN(C4CCCC4)C(=O)C13)O2` (stereo not drawn), the growth inhibition is 2.54%.

Regarding `CCCCSc1nc2c(cnn2-c2ccc(F)cc2)c(=O)[nH]1`, the growth inhibition was -3.62%.

As for `CCCCCn1c(=O)[nH]c2cc(C(=O)NCCN3CCOCC3)ccc2c1=O`, the growth inhibition was -10.6%.

As for `Cc1ccc(-c2cc3nc4c(c(=O)n3[nH]2)CCCC4)cc1`, the growth inhibition was -22.5%.

Take `CCCOC(=O)c1[nH]c2c(c1C)C(=O)CC(c1cc(OC)c(OC)c(OC)c1)C2` (stereo not drawn): the growth inhibition was -14.6%.

On to `COc1cccc(-c2nc3n(n2)C(c2ccccc2Cl)C(C(N)=O)=C(C)N3)c1` (stereo not drawn), for which the growth inhibition was -0.24%.

For the compound `Cc1c(NC(=O)c2ccc(Br)o2)c(=O)n(-c2ccccc2)n1C`, the growth inhibition is -4.15%.

`COc1ccc(-c2nc(CS(=O)CC(=O)NCc3ccccn3)c(C)o2)cc1` (stereo not drawn): the growth inhibition is 18%.

For `CCOc1cc(C2NC(=O)NC(O)(C(F)(F)F)C2C(=O)c2ccccc2)ccc1OC` (stereo not drawn), the growth inhibition is 19.4%.

Consider `CN(CCCNC(=O)c1cn(C)c2ccc(S(=O)(=O)N(C)C)cc2c1=O)c1ccccc1`, for which the growth inhibition is -0.125%.

Another experiment is described as follows: doxorubicin toxicity protection in MRP-1 cells – H69AR cells, CellTiter-Glo, duplicate, MRP-1 activator project, pilot screen (AID 807).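 Further: compound pretreatment 18-22 h then 72 h combined with doxorubicin; 0% = doxorubicin alone and 100% = vehicle without doxorubicin.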 The note with it: H69AR viability with doxorubicin, CellTiter-Glo luminescence; at 10 µM; active compounds read high. For orientation: In ATP-based viability assays light output follows the ATP content of the culture.
As to `Cc1ccc(CNC(=O)C2CCCN(S(=O)(=O)c3cnc[nH]3)C2)cc1` (stereo not drawn), the viability increase was 0.52%.

For the compound `COc1cc2c(cc1OC)C(c1ccc(C)o1)CC(=O)N2` (stereo not drawn), the viability increase was -4.72%.

Regarding `COc1ccc(S(=O)(=O)Nc2ccc(F)c(Cl)c2)cc1OC`, the viability increase was -1.4%.

Consider `O=C(OCCN(CCOC(=O)c1ccncc1)S(=O)(=O)c1cccs1)c1ccncc1`, for which the viability increase is -2.14%.

For the compound `N#CCCN(Cc1cccnc1)C(=O)Nc1ccc(Cl)c(Cl)c1`, the viability increase is 0.83%.

With `NC(=O)CN1C(=O)C(O)(CC(=O)c2ccccc2O)c2ccccc21` (stereo not drawn), the viability increase is -2.93%.

As for `CCCOc1ccc(C2C(C(=O)OC)=CN(CCOC)C=C2C(=O)OC)cc1`, the viability increase was -2.37%.

With `C(=N\c1c(-c2ccccc2)nc2n1CCS2)/c1ccccc1`, the viability increase was -4.2%.

With `COC(=O)c1cn(NC(=O)C2CCCO2)c(=O)c2ccccc12` (stereo not drawn), the viability increase is -0.57%.

`CCN1CCN(C(=O)C2CC(c3ccc(F)cc3)=NO2)CC1` (stereo not drawn): the viability increase is 0.82%.

Turning to `CCOC(=O)C1CCN(Cc2ccc(OC)c(C)c2OC)CC1`, the viability increase was -4.57%.

On to `Cn1c(NC(=O)c2ccccc2NC(=O)C(C)(C)C)nc2ccccc21`, for which the viability increase is -2.36%.

As for `Cc1cccc(CN2CCC(CNC(=O)C3CCCN(S(=O)(=O)c4cnc[nH]4)C3)CC2)c1` (stereo not drawn), the viability increase is 0.07%.

As for `CC1CC(NC(=O)c2cnc3n(c2=O)CCS3)CC(C)(C)C1` (stereo not drawn), the viability increase was -0.41%.

In the case of `CC1CCCN(S(=O)(=O)c2coc(C(N)=O)c2)C1` (stereo not drawn), the viability increase was -0.1%.

Regarding `O=C(NCc1ccc2c(c1)OCO2)C1CCCN(S(=O)(=O)c2cccc3cccnc23)C1` (stereo not drawn), the viability increase was -2.13%.

For the compound `CC(C)(O)C#Cc1ccc(C(=O)N2CCN(C(=O)c3ccco3)CC2)cc1`, the viability increase was -0.62%.

Take `COC(=O)C1=C(C)Nc2nnnn2C1c1ccc(Cl)cc1Cl` (stereo not drawn): the viability increase was -5.06%.

For the compound `CC(NC(=O)C1CC1)C(c1cccs1)N1CCN(c2ccccc2)CC1` (stereo not drawn), the viability increase is 0.65%.

For the compound `O=C(Nc1c(C(=O)NCc2ccco2)cnn1-c1ccccc1)c1ccc(F)cc1`, the viability increase is -5.34%.

With `COc1ccc(-n2c(Cc3cccn3C)nnc2SCC(=O)Nc2cccc(Cl)c2)cc1`, the viability increase was -1.93%.

For `CCOC(=O)N1CCN(C(=O)c2ccc3nc4ccsc4c(=O)n3c2)CC1`, the viability increase is -4.18%.

As for `CCC(C)C(=O)Nc1nc2c(s1)C(=O)CC(C)(C)C2` (stereo not drawn), the viability increase was 0.25%.

In the case of `COc1cc2c(cc1OC)CN(C(=O)CSc1nc3[nH]ncc3c(=O)n1-c1ccccc1)CC2`, the viability increase is -1.5%.

Take `CC(NC(=O)c1cc2c(=O)n(C)c3ccccc3c2n1C)c1ccc2c(c1)OCCO2` (stereo not drawn): the viability increase was -4.19%.

As to `O=C(C1CCCN1S(=O)(=O)c1cccc2cccnc12)N1CCn2c1nc1ccccc12` (stereo not drawn), the viability increase is 0.79%.

`CCn1c(SCC(=O)Nc2cc(C)ccc2C)nc2c(c1=O)SC(C)C2` (stereo not drawn): the viability increase is -4.15%.

With `CCOC(=O)c1sc2nc(NC(=O)COc3ccccc3)sc2c1C`, the viability increase is 1.51%.

As to `Cc1ccc(-n2ncc3c(N4CCCC(C)C4)ncnc32)c(C)c1` (stereo not drawn), the viability increase was -8.5%.

For `O=C(O)C1C2C=CC3(CN(C4CCCC4)C(=O)C13)O2` (stereo not drawn), the viability increase is -0.64%.

Turning to `CCCCSc1nc2c(cnn2-c2ccc(F)cc2)c(=O)[nH]1`, the viability increase is -2.12%.

As to `CCCCCn1c(=O)[nH]c2cc(C(=O)NCCN3CCOCC3)ccc2c1=O`, the viability increase was -0.3%.

For `Cc1ccc(-c2cc3nc4c(c(=O)n3[nH]2)CCCC4)cc1`, the viability increase is -0.73%.

Take `CCCOC(=O)c1[nH]c2c(c1C)C(=O)CC(c1cc(OC)c(OC)c(OC)c1)C2` (stereo not drawn): the viability increase is 1.98%.

Consider `COc1cccc(-c2nc3n(n2)C(c2ccccc2Cl)C(C(N)=O)=C(C)N3)c1` (stereo not drawn), for which the viability increase is -3.31%.

Turning to `Cc1c(NC(=O)c2ccc(Br)o2)c(=O)n(-c2ccccc2)n1C`, the viability increase was 0.9%.

Take `COc1ccc(-c2nc(CS(=O)CC(=O)NCc3ccccn3)c(C)o2)cc1` (stereo not drawn): the viability increase is -1.58%.

Consider `CCOc1cc(C2NC(=O)NC(O)(C(F)(F)F)C2C(=O)c2ccccc2)ccc1OC` (stereo not drawn), for which the viability increase is -0.8%.

Take `CN(CCCNC(=O)c1cn(C)c2ccc(S(=O)(=O)N(C)C)cc2c1=O)c1ccccc1`: the viability increase is -3.8%.
